# The source made the active and inactive calls. The rule behind the calls is not given here.
# Tests used:
# Influenza B virus [1] = test: Antiviral activity against Influenza B virus B/Ned/537/05 infected in MDCK cells assessed as protection against virus-induced reduction in cell viability after 3 to 6 days by MTS assay; format: functional, organism-based; conditions: B/Ned/537/05, MDCK
# Method in brief: (§1)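 MDCK cells seeded at 9000/well and infected one day later (semiconfluent) with 100 CCID50 virus. Medium was FCS-free Ultra MDCK with 2 μg/mL TPCK-trypsin. Serial five-fold compound dilutions (top 100 μM) were added with the virus, followed by 3–6 days at 35 °C. MTS read-out gave % protection versus virus and mock controls. EC50 was interpolated from semi-log curves; mean of two or three experiments.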
# Influenza A virus = test: Antiviral activity against Influenza A virus (A/Puerto Rico/8/34(H1N1)) infected in MDCK cells assessed as protection against virus-induced reduction in cell viability after 3 to 6 days by MTS assay; format: functional, organism-based; conditions: A/Puerto Rico/8/1934(H1N1); method in brief: as §1
# Vero = test: Cytotoxicity against African green monkey Vero cells assessed as reduction in cell viability measured after 3 to 6 days by MTS assay; format: cell-based; conditions: chlorocebus sabaeus
# MDCK = test: Cytotoxicity against MDCK cells assessed as reduction in cell viability measured after 3 to 6 days by MTS assay; format: cell-based, Canis lupus familiaris; conditions: dog
# Method in brief: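 Mock-infected MDCK plates were run in parallel (FCS-free Ultra MDCK medium with TPCK-trypsin) with serial five-fold dilutions up to […], 35 °C for 3–6 days. CC50 was interpolated from semi-log dose-response curves; mean of two or three experiments.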
# [2] = test system: Human immunodeficiency virus; test: Antiviral activity against HIV; format: functional, organism-based
# Influenza B virus [3] = test: Potency index, ratio of ribavirin EC50 to compound EC50 for Influenza B virus B/Ned/537/05 infected in MDCK cells; format: functional
# [4] = Cytotoxicity against human HeLa cells assessed as alterations in normal cell morphology measured after 3 to 6 days by microscopic analysis; format: cell-based
# Method in brief: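 Mock-infected HeLa cultures in 2% FCS medium received serial five-fold dilutions […] for 3–6 days at 37 °C. MCC was the lowest concentration giving microscopically visible minimal change in cell morphology (rounding, shrinking, lysis).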
# Human respirovirus 3 = test: Antiviral activity against Parainfluenza virus 3 infected in African green monkey Vero cells assessed as inhibition of virus-induced cytopathic effect after 3 to 6 days by MTS assay; format: functional, organism-based
# Human coronavirus 229E = test: Antiviral activity against Human coronavirus 229E infected in human HEL299 cells assessed as inhibition of virus-induced cytopathic effect after 3 to 6 days by MTS assay; format: functional, organism-based
# [5] = test system: Vesicular stomatitis virus; test: Antiviral activity against Vesicular stomatitis virus infected in human HEL299 cells assessed as inhibition of virus-induced cytopathic effect after 3 to 6 days by MTS assay; format: functional, organism-based
# Dihydrofolate reductase = molecular target: T1, Dihydrofolate reductase (Homo sapiens, UniProt P00374); test: Binding affinity to human recombinant DHFR using dihydrofolate as substrate after 180 secs by spectrophotometric method
# T1 sequence (P00374 whole entry): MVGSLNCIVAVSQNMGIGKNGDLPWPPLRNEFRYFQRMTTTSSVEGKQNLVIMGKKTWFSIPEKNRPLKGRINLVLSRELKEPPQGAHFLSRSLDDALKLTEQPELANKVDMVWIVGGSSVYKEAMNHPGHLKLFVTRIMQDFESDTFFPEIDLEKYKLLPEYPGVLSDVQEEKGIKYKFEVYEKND
# Method in brief: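 Recombinant human DHFR (0.42 μM) in TES buffer with inhibitor, 60 μM DHF, and 120 μM NADPH added last to start the reaction. Absorbance at 340 nm was followed for 180 s. Six concentrations (1–32 μM) were run in duplicate. IC50 came from Dixon plots assuming competitive inhibition. Ki = IC50/(1+[S]/Km), with DHF Km 5 μM.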
# [6] = Selectivity index, ratio of CC50 for MDCK cells to EC50 for Influenza B virus B/Ned/537/05 infected in MDCK cells; format: toxicity, cell-based; conditions: dog, read-out: Ratio CC50/EC50
# Method in brief: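 Selectivity index for influenza B in MDCK was calculated as MTS-based CC50 divided by MTS-based EC50, both measured in parallel in the same assay.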
# Human adenovirus 2 = test: Antiviral activity against Human adenovirus type 2 infected in human HEL299 cells assessed as inhibition of virus-induced cytopathic effect after 3 to 6 days by MTS assay; format: functional, organism-based
# Sindbis virus = test: Antiviral activity against Sindbis virus infected in African green monkey Vero cells assessed as inhibition of virus-induced cytopathic effect after 3 to 6 days by MTS assay; format: functional, organism-based
# Vaccinia virus = test: Antiviral activity against Vaccinia virus infected in human HEL299 cells assessed as inhibition of virus-induced cytopathic effect after 3 to 6 days by MTS assay; format: functional, organism-based; conditions: Orthopoxvirus vaccinia
# Human alphaherpesvirus 2 = test: Antiviral activity against Herpes simplex virus type 2 infected in human HEL299 cells assessed as inhibition of virus-induced cytopathic effect after 3 to 6 days by MTS assay; format: functional, organism-based
# [7] = Selectivity index, ratio of MCC for human HeLa cells to EC50 for Respiratory syncytial virus Long infected in human HeLa cells; format: toxicity, cell-based; conditions: read-out: Selectivity Index
# Method in brief: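 Selectivity index for RSV Long in HeLa was calculated as microscopic MCC divided by CPE-based microscopic EC50 from parallel infected and mock-infected cultures.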
# [8] = test system: Respiratory syncytial virus; test: Potency index, ratio of ribavirin EC50 to compound EC50 for Respiratory syncytial virus Long infected in human HeLa cells; format: functional
# Yellow fever virus = test: Antiviral activity against Yellow fever virus infected in African green monkey Vero cells assessed as inhibition of virus-induced cytopathic effect after 3 to 6 days by MTS assay; format: functional, organism-based
# [9] = Cytotoxicity against MDCK cells assessed as alterations in normal cell morphology measured after 3 to 6 days by microscopic analysis; format: cell-based, Canis lupus familiaris; conditions: dog
# Method in brief: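 Uninfected MDCK cultures in FCS-free Ultra MDCK medium with trypsin received five-fold compound dilutions (up to […]) for 3–6 days at 35 °C. Microscopy scored morphology, and MCC was taken as the lowest concentration causing minimal rounding, shrinking or lysis.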
# [10] = test system: Respiratory syncytial virus; test: Antiviral activity against Respiratory syncytial virus Long infected in human HeLa cells assessed as inhibition of virus-induced cytopathic effect after 3 to 6 days by MTS based microscopy; format: functional, organism-based
# Punta Toro virus = test: Antiviral activity against Punta Toro virus infected in African green monkey Vero cells assessed as inhibition of virus-induced cytopathic effect after 3 to 6 days by MTS assay; format: functional, organism-based
# Human alphaherpesvirus 1 = test: Antiviral activity against Herpes simplex virus type 1 infected in human HEL299 cells assessed as inhibition of virus-induced cytopathic effect after 3 to 6 days by MTS assay; format: functional, organism-based
# Coxsackievirus B4 = test: Antiviral activity against Coxsackie B4 virus infected in human HeLa cells assessed as inhibition of virus-induced cytopathic effect after 3 to 6 days by MTS assay; format: functional, organism-based
# [11] = test system: Mammalian orthoreovirus 1; test: Antiviral activity against Reovirus-1 infected in African green monkey Vero cells assessed as inhibition of virus-induced cytopathic effect after 3 to 6 days by MTS assay; format: functional, organism-based
# Hepatitis C virus = test: Antiviral activity against Hepatitis C virus after 2 days by luminometric method; format: functional, organism-based, Hepacivirus hominis; conditions: 48 h
# [12] = Selectivity index, ratio of CC50 for human Lunet cells to EC50 for West Nile virus; format: toxicity; conditions: read-out: Ratio CC50/EC50
# [13] = Selectivity index, ratio of CC50 for human Lunet cells to EC50 for Hepatitis C virus; format: toxicity; conditions: read-out: Ratio CC50/EC50
# [14] = Selectivity index, ratio of CC50 for human Lunet cells to EC50 for HIV; format: toxicity; conditions: read-out: Ratio CC50/EC50
# [15] = test system: Human immunodeficiency virus; test: Antiviral activity against HIV after 2 days by luminometric method; format: functional, organism-based; conditions: Human immunodeficiency virus 1, 48 h
# Dengue virus = test: Antiviral activity against DENV after 2 days by luminometric method; format: functional, organism-based; conditions: 48 h
# [16] = Selectivity index, ratio of CC50 for human Lunet cells to EC50 for DENV; format: toxicity; conditions: read-out: Ratio CC50/EC50
# West Nile virus = test: Antiviral activity against West Nile virus after 2 days by luminometric method; format: functional, organism-based; conditions: 48 h
SMILES,EC50 (Influenza B virus [1]),EC50 (Influenza A virus),Activity (Vero),CC50 (MDCK),Activity [2],MCC [4],Activity (Human respirovirus 3),Activity (Human coronavirus 229E),Activity [5],Ki (Dihydrofolate reductase),Activity (Human adenovirus 2),Activity (Sindbis virus),Activity (Vaccinia virus),Activity (Human alphaherpesvirus 2),Activity (Yellow fever virus),MCC [9],EC50 [10],Activity (Punta Toro virus),Activity (Human alphaherpesvirus 1),Activity (Coxsackievirus B4),further results
Cc1ccc(C(=O)N2CCC3(CC2)N=C(N)N=C(N)N3c2cccc(Cl)c2)cc1,290 nM,> 100000 nM,Non-Toxic,18000 nM,inactive,≥ 100 µM,inactive,inactive,inactive,640 nM,inactive,inactive,inactive,inactive,inactive,≥ 800 nM,400 nM,inactive,inactive,inactive,Ratio EC50 (Influenza B virus [3]): 11; selectivity ratio [6]: 62; selectivity ratio [7]: 250; Ratio EC50 [8]: 15; Activity [11]: inactive
Cc1cn(-c2ccc(NC(=O)Nc3ccccc3C)cc2)nn1,–,–,–,–,–,–,–,–,–,–,–,–,–,–,–,–,–,–,–,–,EC50 (Hepatitis C virus): 970 to 16500 nM; selectivity ratio [12]: 162; selectivity ratio [13]: 162; selectivity ratio [14]: 162; EC50 [15]: 970 to 16500 nM; EC50 (Dengue virus): 970 to 16500 nM; selectivity ratio [16]: 162; EC50 (West Nile virus): 970 to 16500 nM
CCS(=O)(=O)N1CCC2(CC1)N=C(N)N=C(N)N2CCOC,3000 nM,> 100000 nM,Non-Toxic,> 100000 nM,inactive,> 100 µM,inactive,inactive,inactive,1400 nM,inactive,inactive,inactive,inactive,inactive,> 100000 nM,> 100000 nM,inactive,inactive,inactive,Activity [11]: inactive
NC1=NC2(CCN(C(=O)Nc3ccc(F)cc3)CC2)N(c2cccc(Cl)c2)C(N)=N1,190 nM,> 100000 nM,Non-Toxic,51000 nM,inactive,≥ 100 µM,inactive,inactive,inactive,530 nM,inactive,inactive,inactive,inactive,inactive,≥ 160 nM,1800 nM,inactive,inactive,inactive,selectivity ratio [6]: 268; selectivity ratio [7]: 56; Ratio EC50 [8]: 3; Activity [11]: inactive

# From ChEMBL document CHEMBL4152296, “Synthesis, biological evaluation and molecular modeling of novel azaspiro dihydrotriazines as influenza virus inhibitors targeting the host factor dihydrofolate reductase (DHFR)” (Eur J Med Chem, 2018)
